From PubChem BioAssay
Activity calls are given as the source filed them.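 How the source made its calls: active means growth inhibition above a set limit, 3 SD over mean compound inhibition, in both replicates (cut at about 43% in these data); inconclusive means above the limit in only one replicate; inactive means at or below the limit in both replicates.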

Assay: MRP1 drug-resistance reversers in H69AR cells – cell-based, doxorubicin co-treatment, pilot screen (AID 601)
Conditions: H69AR cells + 2 uM doxorubicin, CellTiter-Glo, 72 h; measured here: viability with 2 uM doxorubicin; at 10 µM; stronger effect = lower value

| Structure (SMILES) | viability [%] |
| --- | --- |
| CCCNCC(O)COc1ccccc1C(=O)CCc1ccccc1 (stereo not drawn) | 84.8 |
| CC(C)(S)[C@@H](N)C(=O)O | 94.3 |
| CC(=O)OCC(=O)[C@@]1(O)CC[C@H]2[C@@H]3CCC4=CC(=O)C=C[C@]4(C)[C@@]3(Cl)[C@@H](Cl)C[C@@]21C | 110 |
| CCOC(=O)CCC(=O)O[C@H]1[C@H](O[C@@H]2[C@@H](C)[C@H](O[C@H]3C[C@@](C)(OC)[C@@H](O)[C@H](C)O3)[C@@H](C)C(=O)O[C@H](CC)[C@@](C)(O)[C@H](O)[C@@H](C)C(=O)[C@H](C)C[C@@]2(C)O)O[C@H](C)C[C@@H]1N(C)C | 90.4 |
| CC(C)[N+](C)(CCOC(=O)C1c2ccccc2Oc2ccccc21)C(C)C | 85.7 |
| O=c1n(CCCN2CCN(c3cccc(Cl)c3)CC2)nc2ccccn12 | 94.3 |
| CN(C)CCOC(C)(c1ccccc1)c1ccccn1 (stereo not drawn) | 105 |
| Nc1ccc(S(=O)(=O)NC(=O)c2ccccc2)cc1 | 92.4 |
| Nc1ccc2[nH]ncc2c1 | 107 |
| CCCCOc1ccc(OCCCN2CCOCC2)cc1 | 95.2 |
| Nc1nc(F)nc2c1ncn2[C@@H]1O[C@H](CO)[C@@H](O)[C@@H]1O | 106 |
| CC(C)(C)NC[C@H](O)COc1nsnc1N1CCOCC1 | 104 |
| CCCn1c(=O)[nH]c(=O)c2[nH]cnc21 | 96.7 |
| CC(COc1ccccc1)NC(C)C(O)c1ccc(O)cc1 (stereo not drawn) | 106 |
| Cc1cc(NC(=O)C2=C(O)c3ccccc3S(=O)(=O)N2C)no1 | 94.7 |
| CCN(CC)CC#CCOC(=O)C(O)(c1ccccc1)C1CCCCC1 (stereo not drawn) | 72.1 |
| CN1CCN2c3ccccc3Cc3ccccc3C2C1 (stereo not drawn) | 89.1 |
| O=C(O)Cc1cc(I)c(Oc2ccc(O)c(I)c2)c(I)c1 | 100 |
| CC(=O)N[C@@H](CS)C(=O)O | 88.6 |
| CN(CCO)CC(O)Cn1cnc2c1c(=O)n(C)c(=O)n2C (stereo not drawn) (tested in a mixture with another compound) | 85.9 |
| N=c1c[n+](N2CCOCC2)[n-]o1 | 101 |
| CC(=O)NS(=O)(=O)c1ccc(N)cc1 | 95.4 |
| CN(C)CCOc1ccccc1Cc1ccccc1 | 89.5 |
| CC(=O)OCC(=O)[C@@]1(O)[C@H](C)C[C@H]2[C@@H]3CCC4=CC(=O)C=C[C@]4(C)[C@@]3(F)[C@@H](O)C[C@@]21C | 109 |
| c1ccc2[nH]c(-c3cscn3)nc2c1 | 102 |

Same assay, conditions: H69AR cells, CellTiter-Glo, 72 h; compound alone cytotoxicity; at 10 µM

| Structure (SMILES) | viability [%] |
| --- | --- |
| CCCNCC(O)COc1ccccc1C(=O)CCc1ccccc1 (stereo not drawn) | 87.1 |
| CC(C)(S)[C@@H](N)C(=O)O | 110 |
| CC(=O)OCC(=O)[C@@]1(O)CC[C@H]2[C@@H]3CCC4=CC(=O)C=C[C@]4(C)[C@@]3(Cl)[C@@H](Cl)C[C@@]21C | 97.4 |
| CCOC(=O)CCC(=O)O[C@H]1[C@H](O[C@@H]2[C@@H](C)[C@H](O[C@H]3C[C@@](C)(OC)[C@@H](O)[C@H](C)O3)[C@@H](C)C(=O)O[C@H](CC)[C@@](C)(O)[C@H](O)[C@@H](C)C(=O)[C@H](C)C[C@@]2(C)O)O[C@H](C)C[C@@H]1N(C)C | 89.8 |
| CC(C)[N+](C)(CCOC(=O)C1c2ccccc2Oc2ccccc21)C(C)C | 88.1 |
| O=c1n(CCCN2CCN(c3cccc(Cl)c3)CC2)nc2ccccn12 | 87.3 |
| CN(C)CCOC(C)(c1ccccc1)c1ccccn1 (stereo not drawn) | 93.5 |
| Nc1ccc(S(=O)(=O)NC(=O)c2ccccc2)cc1 | 98.5 |
| Nc1ccc2[nH]ncc2c1 | 100 |
| CCCCOc1ccc(OCCCN2CCOCC2)cc1 | 103 |
| Nc1nc(F)nc2c1ncn2[C@@H]1O[C@H](CO)[C@@H](O)[C@@H]1O | 103 |
| CC(C)(C)NC[C@H](O)COc1nsnc1N1CCOCC1 | 106 |
| CCCn1c(=O)[nH]c(=O)c2[nH]cnc21 | 100 |
| CC(COc1ccccc1)NC(C)C(O)c1ccc(O)cc1 (stereo not drawn) | 88.6 |
| Cc1cc(NC(=O)C2=C(O)c3ccccc3S(=O)(=O)N2C)no1 | 112 |
| CCN(CC)CC#CCOC(=O)C(O)(c1ccccc1)C1CCCCC1 (stereo not drawn) | 71.7 |
| CN1CCN2c3ccccc3Cc3ccccc3C2C1 (stereo not drawn) | 90.2 |
| O=C(O)Cc1cc(I)c(Oc2ccc(O)c(I)c2)c(I)c1 | 96.3 |
| CC(=O)N[C@@H](CS)C(=O)O | 101 |
| CN(CCO)CC(O)Cn1cnc2c1c(=O)n(C)c(=O)n2C (stereo not drawn) (tested in a mixture with another compound) | 83.6 |
| N=c1c[n+](N2CCOCC2)[n-]o1 | 96.5 |
| CC(=O)NS(=O)(=O)c1ccc(N)cc1 | 102 |
| CN(C)CCOc1ccccc1Cc1ccccc1 | 100 |
| CC(=O)OCC(=O)[C@@]1(O)[C@H](C)C[C@H]2[C@@H]3CCC4=CC(=O)C=C[C@]4(C)[C@@]3(F)[C@@H](O)C[C@@]21C | 93.5 |
| c1ccc2[nH]c(-c3cscn3)nc2c1 | 97.9 |

Assay: S. cerevisiae growth inhibition in restrictive medium, OD615, pilot screen, restrictive growth control, yeast lifespan reduction project (AID 706);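 further: modified DeaD lifespan yeast strain shifted to restrictive glucose medium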
Conditions: OD615, 48 h, at 10 µM, stronger effect = higher value
How it was run: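 System: Engineered S. cerevisiae DeaD strain | Detection: OD615 | Buffer or medium: CSMM-D glucose medium | Doses: 10 µM compound, 0.25% DMSO | Timing: 4 h pre-growth plus 48 h compound exposure, 30 °C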

| Structure (SMILES) | growth inhibition |
| --- | --- |
| Cc1nc2ccccc2c2nc3ccccc3n12 | 43.3% (active) |
| CC(Sc1nc2ccccc2s1)C(=O)N1CCOCC1 (stereo not drawn) | 2.68% (inactive) |
| CC(C)Sc1nc(O)c(Cc2ccccc2)c(=O)[nH]1 | -0.8% (inactive) |
